Reference: ChEMBL document CHEMBL4619801, “Discovery of Phthalazinone Derivatives as Novel Hepatitis B Virus Capsid Inhibitors” (J Med Chem, 2020)

Assays:
[1] = Drug metabolism in mouse liver microsomes assessed as compound level by measuring UV-area of metabolite-M2 at 3 uM in presence of NADPH incubated for 60 mins by UPLC-UV/QTOF MS analysis; format: ADME, Microsome; settings: 1 h
How it was run: (§1)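 Each incubation held liver microsomes (human, monkey, dog, rat or mouse) at 0.5 mg/mL with 3.0 μM compound in 100 mM potassium phosphate, pH 7.4. After 3 min prewarming at 37 °C, the reaction was started with 1 mM NADPH. It was stopped at 60 min with ice-cold acetonitrile. Parent remaining and metabolites were judged from relative UV area.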

[2] = Retention time of the compound by […]; format: physicochemical
[3] = Drug metabolism in monkey liver microsomes assessed as compound level by measuring UV-area at 3 uM in presence of NADPH incubated for 60 mins by UPLC-UV/QTOF MS analysis; format: ADME, Macaca mulatta, Microsome; settings: rhesus monkey, 1 h; how it was run: as §1
[4] = Drug metabolism in monkey liver microsomes at 3 uM in presence of NADPH incubated for 60 mins by UPLC-UV/QTOF MS analysis relative to control; format: ADME, Macaca mulatta, Microsome; settings: rhesus monkey, read-out: Drug metabolism; how it was run: as §1
[5] = Drug metabolism in dog liver microsomes at 3 uM in presence of NADPH incubated for 60 mins by UPLC-UV/QTOF MS analysis relative to control; format: ADME, Canis lupus familiaris, Microsome; settings: read-out: Drug metabolism; how it was run: as §1
[6] = Drug metabolism in dog liver microsomes assessed as compound level by measuring UV-area of metabolite-M1 at 3 uM in presence of NADPH incubated for 60 mins by UPLC-UV/QTOF MS analysis; format: ADME, Canis lupus familiaris, Microsome; settings: 1 h; how it was run: as §1
[7] = AUC (0 to t) in Sprague-Dawley rat at 2 mg/kg, iv dosed as single administration; format: ADME, organism-based; settings: in vivo
[8] = Drug metabolism in mouse liver microsomes assessed as compound level by measuring LC-MS area at 3 uM in presence of NADPH incubated for 60 mins by UPLC-UV/QTOF MS analysis; format: ADME, Microsome; settings: 1 h; how it was run: as §1
[9] = Drug level in CD1 mouse liver at 20 mg/kg, po dosed as single administration measured up to 24 hrs; format: ADME, organism-based; settings: in vivo
How it was run: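 ICR (CD-1) mice were dosed orally at 20 mg/kg. At set times (1, 3, 8 and 24 h), blood was taken from the heart and portal vein under isoflurane anesthesia and spun to plasma. Livers were removed after portal vein perfusion, rinsed in saline, weighed and homogenized in saline (5 mL/g). Samples were analysed by UPLC–MS/MS in positive electrospray mode.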

[10] = tested on: Hepatitis B virus; test: Antiviral activity against HBV infected in human HepG2.2.15 cells assessed as reduction in cytoplasmic HBV-DNA replication incubated for 8 days by real-time PCR analysis; format: functional, organism-based; settings: HepG2 2.2.15, 192 h
[11] = Oral bioavailability in Sprague-Dawley rat at 20 mg/kg dosed as single administration; format: ADME, organism-based; settings: in vivo

Cc1cc(-c2ccc(F)nc2F)nn(Cc2ccc(Cl)cc2)c1=O
Activity [1]: 15.4 ×10³ No_unit | Retention_time [2]: 7.3 min | Activity [3]: 34.1 ×10³ No_unit | metabolised at 1 h, 3 µM [4]: 73% | metabolised at 1 h, 3 µM [5]: 79% | Activity [6]: 84.6 ×10³ No_unit | AUC(0-t) [7]: 428 ng·h/mL | Activity [8]: 1 ×10³ No_unit | Drug uptake [9]: Not Active | IC50 [10]: 98 nM | bioavailability [11]: 25.3%
